Compound activity from PubChem BioAssay.
Only some compounds are listed: those with a hit (about 1.9% of all), similar ones and a draw of the others.
SR-BI HDL uptake – inhibitors of SR-BI mediated HDL lipid uptake, primary screen, ldlA[mSR-BI] cells, fluorescence, single point; actives 0.96% (n = 320,000); ldlA[mSR-BI] CHO cells, DiI-HDL uptake fluorescence, 3 h; inhibition, % at 12.5 µM;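 active = mean replicate inhibition of at least 70% and a set share of replicates each scoring 70 or more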;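 note: 0% = median of neutral control wells and 100% = median of positive control wells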
Target sequence (Q61009 whole entry, looked up): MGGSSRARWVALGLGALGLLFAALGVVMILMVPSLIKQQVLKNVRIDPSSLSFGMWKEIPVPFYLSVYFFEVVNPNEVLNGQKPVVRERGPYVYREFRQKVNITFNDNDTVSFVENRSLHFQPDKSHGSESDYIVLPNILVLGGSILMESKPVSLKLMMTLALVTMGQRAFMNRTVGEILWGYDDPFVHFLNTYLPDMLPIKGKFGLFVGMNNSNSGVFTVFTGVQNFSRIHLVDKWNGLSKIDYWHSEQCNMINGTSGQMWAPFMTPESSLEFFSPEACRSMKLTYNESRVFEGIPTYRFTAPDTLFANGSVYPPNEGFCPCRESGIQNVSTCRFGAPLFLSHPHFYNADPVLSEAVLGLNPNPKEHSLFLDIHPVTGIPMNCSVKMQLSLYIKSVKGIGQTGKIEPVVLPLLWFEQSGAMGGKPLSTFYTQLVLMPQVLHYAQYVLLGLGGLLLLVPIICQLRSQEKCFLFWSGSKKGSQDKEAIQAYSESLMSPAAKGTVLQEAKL
SR-BI DiI-HDL act – activators of SR-BI mediated DiI-HDL uptake, primary screen, ldlA[mSR-BI] CHO cells, DiI fluorescence; 3 h; 100 = double the neutral-control signal; activation, % at 12.5 µM; actives 0.096% (n = 320,000);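 active = mean replicate activation of at least 60% and every replicate at or above 60%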;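 note: 0% = median plate neutral-control signal and 100% = twice that signal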
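Material: SR-BI-overexpressing, LDLR-lacking CHO cells | Dosing: Single compound concentration, delivered by pin transfer | Probe or stimulus: Labelled HDL, 10 µg/mL | Signal: Bottom-read cell fluorescence after medium removal, ex 550/em 595 nm | Schedule: 3 h, 37 °C | Evaluation: HDL uptake via cellular fluorescence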
Env fusion inh – inhibitors of HIV-1 Env-driven cell-cell fusion, primary screen, HeLa-JRFL effector, CEM21 target cells, luciferase | inhibition, % at 12.3 µM | actives 1.1% (n = 360,000) | AID 651610, 2012;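 active = mean replicate inhibition score of at least 50 and every replicate individually at or above 50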;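 note: 0% = plate neutral controls and 100% = maraviroc near 300 nM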
Glyco luc inh – increase of ERlucT glycosylation luciferase signal, primary screen, N-linked glycosylation inhibitor project, D54 ERlucT cells, luminescence, set 2; D54 ERlucT glycosylation luciferase reporter, 24 h; percent of 100 nM tunicamycin response; reporter increase, % at 12.5 µM; actives 0.23% (n = 360,000); AID 588692, 2011;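 active = mean luciferase reporter signal, scaled so untreated is 0 and the glycosylation-blocking control 100, at or above a set limit in every replicate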;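 note: luciferase carries N-glycosylation sites so blocking glycosylation raises the light; 0% = median of neutral control wells and 100% = median of 100 nM tunicamycin wells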
Rtt109 Vps75 – inhibitors of C. albicans Rtt109/Vps75 HAT, primary screen, biochemical, ThioGlo CoA-SH fluorescence, plate reader; Histone acetyltransferase RTT109 (Candida albicans (strain SC5314 / ATCC MYA-2876)), …; purified Rtt109/Vps75, 4 h; inhibition, % at 34.9 µM; actives 0.16% (n = 330,000);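 active = inhibition of at least 50% in every replicate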
PglD inh – C. jejuni PglD acetyltransferase inhibitors, primary screen, biochemical, DTNB colorimetric, single point; purified PglD enzyme, DTNB colorimetric CoA detection; inhibition, % at 12.5 µM; actives 0.098% (n = 360,000); AID 602405, 2012; in the data active = inhibition above about 16%, passing the limit was not always enough
Active calls of the source: *; [ ] = remark or other dose.

Results for CC(C)=C1C2CCC1C(C(=O)NCc1ccccc1)C2C(=O)O (centres undefined) ?
SR-BI HDL uptake: -19.2; SR-BI DiI-HDL act: 19.2; Env fusion inh: 66.6*; Glyco luc inh: 0.9; Rtt109 Vps75: -3.4; PglD inh: -4.4

Results for COc1ccc(NC(=O)N(C)C[C@@H]2Oc3ccc(N(C)C)cc3C(=O)N([C@@H](C)CO)C[C@H]2C)cc1 ?
Env fusion inh: -1.1[16.7 µM]; PglD inh: 3.7

Results for Cc1ccc(S(=O)(=O)Nc2ccc3c(c2)CC(=O)N([C@H](C)CO)C[C@H](C)[C@H](CN(C)S(=O)(=O)c2ccc(F)cc2)O3)cc1 ?
Env fusion inh: 110.3*[16.7 µM]; PglD inh: 1.1

Results for CCC(=O)Nc1ccc2c(c1)OC[C@@H](C)N(C(=O)COC)C[C@H](C)[C@@H](OC)CN(C)C2=O ?
Env fusion inh: -5.9[16.7 µM]

How did CC(C)C(NC(=O)C12CC3CC(CC(C3)C1)C2)C(=O)N/N=C/C1=C(N2CCOCC2)C(=C\c2cccc([N+](=O)[O-])c2)/CC1 (centres undefined) do in these assays?
SR-BI HDL uptake: 84.8*; SR-BI DiI-HDL act: -84.7; Env fusion inh: 12.5; Glyco luc inh: -3.9; Rtt109 Vps75: 9.5; PglD inh: -3.1

How did Cc1noc(C)c1NC(=O)Nc1ccc2c(c1)C(=O)N([C@H](C)CO)C[C@H](C)[C@@H](CN(C)C(=O)Nc1ccc(F)cc1)OCCCC[C@H](C)O2 do in these assays?
Env fusion inh: 12.6[16.7 µM]; PglD inh: 0.1

How did Cc1cccc(C(=O)c2cnc3ccccc3c2-c2ccccc2)c1 do in these assays?
SR-BI HDL uptake: 42.6; SR-BI DiI-HDL act: -42.6; Env fusion inh: 72.7*; Glyco luc inh: -5.5; Rtt109 Vps75: 8.6; PglD inh: 0.9

Results for Cc1ccc(-c2ccccc2[C@@H]2C[C@H]3CN(C)C(=O)[C@]34CCCN24)o1 ?
SR-BI HDL uptake: -7.1; SR-BI DiI-HDL act: 7.1; Env fusion inh: 12.9; Glyco luc inh: 2.7; Rtt109 Vps75: 3.9; PglD inh: -4.8

What do the screens show for `CO[C@H]1CN(C)C(=O)c2ccc(NC(=O)c3ccccc3)cc2OC[C@@H](C)N(C(=O)CN(C)C)C[C@@H]1C`?
Env fusion inh: 14.3[16.7 µM]; PglD inh: -1.2

Results for CC(/C=N/n1c(-c2cccnc2)n[nH]c1=S)=C\c1ccccc1 ?
SR-BI HDL uptake: -0.7; SR-BI DiI-HDL act: 0.7; Env fusion inh: 25.3; Glyco luc inh: -1.6; Rtt109 Vps75: -1.2; PglD inh: 4.9

What do the screens show for `C[C@H]1CCCCO[C@@H](CN(C)C(=O)Nc2ccc(C(F)(F)F)cc2)[C@@H](C)CN([C@@H](C)CO)C(=O)c2cc(NS(=O)(=O)c3ccc(F)cc3)ccc2O1`?
Env fusion inh: 61.3*[16.7 µM]; PglD inh: -0.9

What do the screens show for `C[C@@H]1CN([C@H](C)CO)C(=O)c2cc(/C=C/c3ccccc3)cnc2O[C@H]1CN(C)S(=O)(=O)c1ccc(F)cc1`?
Env fusion inh: 19.0[16.7 µM]; PglD inh: -3.4

Results for COc1ccccc1NC(=O)Nc1nc(C(N)Cc2ccc(Cl)cc2)cs1 (centres undefined) ?
Env fusion inh: 64.1*; Glyco luc inh: -5.5; PglD inh: 9.5

What do the screens show for `Cc1c(C(=O)OCC(C)C)[nH]c2c1C(=O)CC(c1ccco1)C2` (centres undefined)?
SR-BI HDL uptake: 65.6; SR-BI DiI-HDL act: -65.6; Env fusion inh: -74.5; Glyco luc inh: 15.1; Rtt109 Vps75: 12.9; PglD inh: 1.4

What do the screens show for `C=C1CCN([C@@H](CC(C)C)C(=O)Nc2ccc(OC)cc2)S(=O)(=O)c2ccccc21`?
SR-BI HDL uptake: 13.8; SR-BI DiI-HDL act: -13.8; Env fusion inh: 102.1*; Glyco luc inh: -1.8; Rtt109 Vps75: 6.4; PglD inh: -4.5

How did O=c1[nH]c2c(cnn2-c2ccc(Cl)cc2)c(=O)n1-c1cccc(Cl)c1 do in these assays?
SR-BI HDL uptake: -12.4; SR-BI DiI-HDL act: 12.4; Env fusion inh: 62.0*; Glyco luc inh: 2.1; Rtt109 Vps75: 3.4

How did Cc1cc(NC(=O)c2cc(-c3ccc(C)c(C)c3)nc3ccccc23)no1 do in these assays?
SR-BI HDL uptake: 69.5; SR-BI DiI-HDL act: -69.5; Glyco luc inh: -1.3; Rtt109 Vps75: 3.3; PglD inh: -1.8

Results for CN(C)S(=O)(=O)c1cc(NC(=O)CSc2nn(-c3ccc(Cl)cc3)c(=S)s2)ccc1Cl ?
SR-BI HDL uptake: 35.5; SR-BI DiI-HDL act: -35.5; Env fusion inh: 132.5*; Glyco luc inh: -8.3; Rtt109 Vps75: 6.2

What do the screens show for `Cc1ccc(CN2CCN(C(=O)C3CCCO3)CC2)cc1` (centres undefined)?
SR-BI HDL uptake: -23.0; SR-BI DiI-HDL act: 23.0; Env fusion inh: 21.6; Glyco luc inh: -0.1; Rtt109 Vps75: 2.9

Results for COc1ccc(-c2nnn(Cc3ccccc3)n2)cc1OC ?
SR-BI HDL uptake: 3.6; SR-BI DiI-HDL act: -3.6; Env fusion inh: -8.9; Glyco luc inh: -1.8; Rtt109 Vps75: -2.4; PglD inh: 0.5

What do the screens show for `CC(C)(C)c1ccc(-c2cc(NC(=O)Cc3c[nH]c4ccccc34)ccc2Nc2cccnc2)cc1`?
Env fusion inh: 74.1*

Results for Cc1cccc(N2C(=O)C(Cl)=C(N3CCOCC3)C2=O)c1 ?
SR-BI HDL uptake: 11.7; SR-BI DiI-HDL act: -11.7; Env fusion inh: -3.0; Glyco luc inh: 0.8; Rtt109 Vps75: 112.8*; PglD inh: 5.5

What do the screens show for `O=C(N/N=C/c1ccc(OC(=O)c2ccc([N+](=O)[O-])cc2)cc1)c1cccnc1`?
SR-BI HDL uptake: -2.3; SR-BI DiI-HDL act: 2.3; Env fusion inh: 9.9; Glyco luc inh: -0.1; Rtt109 Vps75: -3.7; PglD inh: 4.3

Results for C[C@@H]1CN([C@@H](C)CO)S(=O)(=O)c2ccc(Br)cc2O[C@@H]1CN(C)Cc1ccc(C(=O)O)cc1 ?
Env fusion inh: -3.0[16.7 µM]; PglD inh: -1.7

How did CCC(=O)N[C@@H]1C=C[C@H](CC(=O)NCCN2CCCCC2)O[C@H]1CO do in these assays?
Env fusion inh: 18.1[16.7 µM]; PglD inh: -0.8

What do the screens show for `COc1ccc(NC(=O)C2CCN(c3nc(-c4ccc(OC)cc4)no3)CC2)cc1`?
SR-BI HDL uptake: 40.7; SR-BI DiI-HDL act: -40.7; Env fusion inh: 12.0; Glyco luc inh: 0.6; Rtt109 Vps75: 5.1; PglD inh: -5.6

What do the screens show for `FC(F)(F)c1cccc(NC(=S)NCc2ccc(Cl)cc2)c1`?
SR-BI HDL uptake: 22.1; SR-BI DiI-HDL act: -22.1; Env fusion inh: 63.9*; Glyco luc inh: -3.5; Rtt109 Vps75: -18.8
